The record followed here is ChEMBL document CHEMBL1123333, “Synthesis and antiviral activity of certain nucleoside 5'-phosphonoformate derivatives” (1986).

Test [1] concerns Vero. As to the kind of experiment: Virus rating against Herpes simplex virus type 2 of strain MS. In kind it is functional, Chlorocebus sabaeus. An outline of the steps:
(§1)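 Virus-infected confluent Vero cells treated with compound in seven 0.5-log steps (final 5.0–5000 μM) after 30-min adsorption at 37 °C, duplicate wells per concentration. CPE scored microscopically 0 (normal) to 4 (complete destruction) after 72 h at 37 °C, 5% CO2.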

Test [2] concerns Vero. Nature of the test: Compound was tested for antiviral activity against vaccinia. Format: functional. The settings on record: Chlorocebus sabaeus, read-out: ED50 (the source's name).
Test [3] has as its system Vero. Nature of the test: Virus rating against Herpes simplex virus type 2 of strain 333. In kind it is functional, Chlorocebus sabaeus. An outline of the steps: as §1
For test [4], the system named is Vero. Nature of the test: Compound was tested for antiviral activity against Herpes simplex virus type 2 (MS). Format: functional. The settings on record: Chlorocebus sabaeus, read-out: ED50 (the source's name).
For test [5], the system named is Vero. Nature of the test: Virus rating against Herpes simplex virus type 1 of strain KOS. Format: functional, Chlorocebus sabaeus. Summed up:
as §1

Test [6] concerns Vero. Nature of the test: Compound was tested for antiviral activity against Herpes simplex virus type 1 (HF). Format: functional. The settings on record: Chlorocebus sabaeus, read-out: ED50 (the source's name).
For test [7], the system named is Vero. Nature of the test: Virus rating against vaccinia. Format: functional, Chlorocebus sabaeus. Summed up: as §1
Test [8] relates to Vero. Nature of the test: Virus rating against Herpes simplex virus type 1 of strainHF. Format: functional, Chlorocebus sabaeus. An outline of the steps: as §1
Test [9] deals with Vero. Nature of the test: Virus rating against para 3. Format: functional, Chlorocebus sabaeus. An outline of the steps: as §1
Test [10] relates to Vero. Nature of the test: Compound was tested for antiviral activity against Herpes simplex virus type 1(KOS). Format: functional. The settings on record: Chlorocebus sabaeus, read-out: ED50 (the source's name).
Test [11] has as its system Vero. Nature of the test: Compound was tested for antiviral activity against Herpes simplex virus type 2 of strain 333. In kind it is functional. The settings on record: Chlorocebus sabaeus, read-out: ED50 (the source's name).
For test [12], the system named is Vero. As to the kind of experiment: Compound was tested for antiviral activity against measles virus. The conditions noted are these: Chlorocebus sabaeus, read-out: ED50 (the source's name). In kind it is functional.
In test [13] the test system is Vero. Nature of the test: Maximum tolerated concentration (MTC), the lowest concentration that produced microscopically evident toxicity to confluent vero cells. In kind it is functional, Chlorocebus sabaeus. An outline of the steps:
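Uninfected confluent Vero monolayers in DMEM with 10% newborn bovine serum, single well per concentration, exposed to compound at final 5.0–5000 μM (0.5-log steps) for 72 h at 37 °C, 5% CO2. Cytotoxicity was any microscopic change in morphology or monolayer density from lysis, rounding or detachment. MTC = lowest concentration showing such change.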

Test [14] has as its system Vero. As to the kind of experiment: Virus rating against measles virus. In kind it is functional, Chlorocebus sabaeus. Summed up:
as §1

In test [15] the test system is Vero. As to the kind of experiment: Compound was tested for antiviral activity against para 3. In kind it is functional. The conditions noted are these: Chlorocebus sabaeus, read-out: ED50 (the source's name).
Test [16] deals with Vero. As to the kind of experiment: Virus rating against Herpes simplex virus type 1 of strain HF. In kind it is functional, Chlorocebus sabaeus. An outline of the steps:
as §1

Each structure is given as a SMILES string.

Turning to `Nc1nc(O)c2ncn([C@H]3C[C@H](O)[C@@H](COP(=O)(O)C(=O)O)O3)c2n1`, the VR is listed as 1.18 in the test on Vero [1]; 1.26 with Vero [3]; 0.1 with Vero [5]; 0 in the test with Vero [7]; 0.22 in the test with Vero [8]; 0.25 with Vero [9]. In addition, the VR with Vero [14] was determined as 0.1. The EC50 is over 5000 µM in the test on Vero [2]; 350 µM in the test on Vero [4]; over 5000 µM with Vero [6]; over 5000 µM in the test with Vero [10]; 230 µM with Vero [11]; over 5000 µM with Vero [12]. For the same molecule, in the test with Vero [13], the MTC was 5000 µM.
With `Nc1ncnc2c1ncn2[C@H]1C[C@H](O)[C@@H](COP(=O)(O)C(=O)O)O1`, the VR in the test on Vero [1] is 1.85; with Vero [3], 1.77; in the test on Vero [5], 0.65; in the test on Vero [7], 0; in the test on Vero [8], 1.08; with Vero [14] it was 0.7. Besides, the EC50 in the test on Vero [2] is over 5000 µM; in the test with Vero [4], 40 µM; with Vero [6], 730 µM; in the test with Vero [10], 1800 µM; in the test with Vero [11], 54 µM; in the test on Vero [12], 900 µM. Besides, the MTC in the test with Vero [13] is over 5000 µM.
As to `Nc1ncnc2c1ncn2C1O[C@H](COP(=O)(O)C(=O)O)[C@@H](O)[C@H]1O` (stereo partly specified), the VR is recorded as 1.15 with Vero [1]; 0.7 in the test on Vero [3]; 0 in the test with Vero [5]; 0.65 with Vero [7]; 0.18 in the test with Vero [8]; 0 in the test with Vero [9]. The molecule also had a VR in the test on Vero [14] of 0.38. Also, the EC50 in the test on Vero [15] was over 5000 µM; with Vero [2], 740 µM; in the test with Vero [4], 360 µM; with Vero [6], over 5000 µM; with Vero [10] it was over 5000 µM; with Vero [11], 1600 µM. For the same molecule, the EC50 in the test on Vero [12] was found to be 3000 µM. Also, the MTC in the test with Vero [13] was over 5000 µM.
With `CCOC(=O)P(=O)(O)OC[C@H]1OC(n2cnc3c(N)ncnc32)[C@H](O)[C@@H]1O` (stereo partly specified), the VR in the test on Vero [1] is recorded as 1.12; in the test on Vero [3], 0.72; in the test on Vero [5], 0; with Vero [7], 0.23; in the test on Vero [8], 0.3; in the test on Vero [9], 0. The EC50 in the test with Vero [15] was over 5000 µM; in the test with Vero [2], over 5000 µM; with Vero [4], 820 µM; with Vero [6], over 5000 µM; with Vero [10], over 5000 µM; with Vero [11] it was 1000 µM. Besides, in the test on Vero [12], the EC50 is over 5000 µM. The same molecule displayed an MTC in the test on Vero [13] of over 5000 µM.
`NC(=O)P(=O)(O)OC[C@H]1OC(n2cnc3c(N)ncnc32)[C@H](O)[C@@H]1O` (stereo partly specified): the VR in the test with Vero [1] is reported as 1; with Vero [3], 1.24; with Vero [5], 0; in the test with Vero [7], 0; with Vero [8], 0.28; in the test with Vero [9] it was 0.1. Further, the VR with Vero [14] stood at 0.45. The EC50 in the test on Vero [15] is over 5000 µM; with Vero [2] it was over 5000 µM; in the test on Vero [4] it was 830 µM; in the test with Vero [6] it was over 5000 µM; in the test on Vero [10], over 5000 µM; with Vero [11], 440 µM. In the test on Vero [12], the EC50 amounted to 2800 µM. In addition, the MTC in the test with Vero [13] is over 5000 µM.
Regarding `NC(=O)P(=O)(O)OC[C@H]1OC(n2cnc3c(O)nc(N)nc32)[C@H](O)[C@@H]1O` (stereo partly specified), the VR in the test with Vero [1] stood at 0.91; in the test with Vero [3] it was 1.16; in the test on Vero [5] it was 0; in the test with Vero [7] it was 0; in the test on Vero [8], 0; with Vero [9] it was 0.1. The VR with Vero [14] was 0.7. Further, the EC50 in the test on Vero [15] was over 5000 µM; with Vero [2] it was over 5000 µM; with Vero [4], 970 µM; with Vero [6] it was over 5000 µM; in the test with Vero [10], over 5000 µM; in the test on Vero [11], 300 µM. Moreover, the EC50 in the test with Vero [12] worked out at 900 µM. For the same molecule, in the test with Vero [13], the MTC is over 5000 µM.
`CCOC(=O)P(=O)(O)OC[C@H]1OC(n2cnc3c(O)nc(N)nc32)[C@H](O)[C@@H]1O` (stereo partly specified): the VR in the test on Vero [1] amounted to 0.9; in the test on Vero [3], 1.02; with Vero [5] it was 0; with Vero [7] it was 0; in the test on Vero [9], 0.1; with Vero [16], 0.22. The VR in the test with Vero [14] is 0.68. For the same molecule, the EC50 in the test with Vero [15] was over 5000 µM; in the test with Vero [2], over 5000 µM; in the test with Vero [4] it was 820 µM; in the test with Vero [6], over 5000 µM; in the test on Vero [10], over 5000 µM; in the test on Vero [11] it was 600 µM. Moreover, the EC50 in the test with Vero [12] stood at 500 µM. The molecule also returned an MTC in the test with Vero [13] of over 5000 µM.
On to `Nc1nc(O)c2ncn(C3O[C@H](COP(=O)(O)C(=O)O)[C@@H](O)[C@H]3O)c2n1` (stereo partly specified), for which the VR is listed as 0.18 in the test on Vero [1]; 0.22 in the test on Vero [3]; 0 in the test on Vero [5]; 0 in the test on Vero [7]; 0.2 with Vero [8]; 0.1 in the test on Vero [9]. Moreover, the VR in the test with Vero [14] came out at 0.62. Besides, the EC50 in the test with Vero [15], in the test with Vero [2], in the test with Vero [4], with Vero [6], in the test with Vero [10] and in the test with Vero [11] was over 5000 µM each time. For the same molecule, in the test on Vero [12], the EC50 came out at 330 µM. The molecule further showed an MTC with Vero [13] of over 5000 µM.
With `O=C([O-])P(=O)([O-])[O-].[Na+].[Na+].[Na+]` [FOSCARNET SODIUM], the VR with Vero [1] is on record as 1.74; in the test with Vero [3], 2.08; in the test on Vero [5], 1.37; in the test on Vero [7], 0.1; in the test with Vero [8], 1.3; in the test on Vero [9], 0.4. Besides, the VR with Vero [14] is 0. Moreover, the EC50 is 5000 µM with Vero [15]; over 5000 µM in the test with Vero [2]; 89 µM in the test on Vero [4]; 230 µM in the test with Vero [6]; 170 µM in the test with Vero [10]; 20 µM with Vero [11]. In addition, the EC50 in the test on Vero [12] is over 5000 µM. The MTC in the test on Vero [13] was over 5000 µM.
